Test results taken from ChEMBL document CHEMBL1649261, “Pharmacodynamic profile of tigecycline against methicillin-resistant Staphylococcus aureus in an experimental pneumonia model” (Antimicrob Agents Chemother, 2009).
≈ marks a conversion by molar mass, not a printed value.

Assays:
[1] = Ratio of fAUC to MIC in methicillin-susceptible Staphylococcus aureus ATCC 29213-infected BALB/c mouse at […] maximal effective concentration; assay type: functional
In short: (§1)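 Mice were neutropenic and infected by lung instillation with ATCC 29213, with the MIC set by CLSI broth microdilution in triplicate. Sc treatment started 6 h post-inoculation at 1.56–150 mg/kg/day, given as one, two or three doses. Lung CFU at 24 h were compared with 0-h controls. Change in log10 CFU was fitted against protein-binding-corrected fAUC/MIC with a sigmoid Emax model.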

[2] = Half life in BALB/c mouse infected with Staphylococcus aureus at 12.5 mg/kg, sc administered as single dose; assay type: ADME, organism-based; parameters: dose 12.5 mg/kg, route subcutaneous; settings: in vivo
In short: (§2)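 Neutropenic BALB/c mice (cyclophosphamide ip 250 and 100 mg/kg, days −4 and −1) with S. aureus pneumonia from oral instillation of 0.05 ml of a 3% mucin suspension received a single 0.2-ml sc dose in normal saline. Serum was taken at 0.25, 0.5, 1, 1.5, 2, 4, 6 and 8 h, six mice per time point. Drug was measured by validated HPLC.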

[3] = Ratio of fAUC to MIC in methicillin-susceptible Staphylococcus aureus ATCC 29213-infected BALB/c mouse at bacteriostatic concentration; assay type: functional; in short: as §1
[4] = Cmax in BALB/c mouse infected with Staphylococcus aureus at 25 mg/kg, sc administered as single dose; assay type: ADME, organism-based; parameters: dose 25 mg/kg, route subcutaneous; settings: in vivo; in short: as §2
Staphylococcus aureus [5] = assay: Antibacterial activity against community-acquired methicillin-resistant Staphylococcus aureus 156 by microdilution method; assay type: functional
In short: (§3)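 Tigecycline MIC measured in triplicate by broth microdilution following CLSI guidelines. Isolates were stored at −80°C in skim milk and subcultured twice on blood agar before testing.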

[6] = Ratio of fAUC to MIC in community-acquired methicillin-resistant Staphylococcus aureus 144-infected BALB/c mouse at bacteriostatic concentration; assay type: functional
In short: (§4)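 Neutropenic BALB/c mice (cyclophosphamide 250 and 100 mg/kg i.p., 4 and 1 days before infection) were infected by oral inhalation of 0.05 ml inoculum in 3% mucin under isoflurane. Subcutaneous tigecycline (1.56–150 mg/kg/day, single or 2–3 divided doses, saline vehicle) was started 6 h post-infection. At 24 h lungs were homogenized and plated; change in log10 CFU was taken versus 0-h controls.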

Mus musculus [7] = assay: Volume of distribution in BALB/c mouse infected with Staphylococcus aureus at 50 mg/kg, sc administered as single dose; assay type: ADME, organism-based; parameters: dose 50 mg/kg, route subcutaneous; settings: in vivo; in short: as §2
Mus musculus [8] = assay: Volume of distribution in BALB/c mouse infected with Staphylococcus aureus at 6.25 mg/kg, sc administered as single dose; assay type: ADME, organism-based; parameters: dose 6.25 mg/kg, route subcutaneous; settings: in vivo; in short: as §2
[9] = AUC (0 to 24 hrs) in BALB/c mouse infected with Staphylococcus aureus at 25 mg/kg, sc administered as single dose; assay type: ADME, organism-based; parameters: time < 24 hr, dose 25 mg/kg, route subcutaneous; settings: plasma; in short: as §2
[10] = Ratio of fAUC to MIC in community-acquired methicillin-resistant Staphylococcus aureus 147-infected BALB/c mouse at […] maximal effective concentration; assay type: functional; in short: as §4
[11] = AUC (0 to 24 hrs) in BALB/c mouse infected with Staphylococcus aureus at 6.25 mg/kg, sc administered as single dose; assay type: ADME, organism-based; parameters: time < 24 hr, dose 6.25 mg/kg, route subcutaneous; settings: plasma; in short: as §2
[12] = Protein binding in Staphylococcus aureus-infected BALB/c mouse serum at 25 mg/kg, sc administered as single dose; assay type: ADME, organism-based; parameters: dose 25 mg/kg, route subcutaneous; settings: read-out: PB (converted)
In short: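 Ultrafiltration was run in triplicate with 30,000-MW cutoff devices. Drug was diluted into fresh mouse serum to final 1.5, 3, 6 and 15 μg/ml, held at 37°C for 10 min with shaking, and centrifuged at 1,000 × g for 45 min at 10°C. Binding was calculated as (S − SUF)/S × 100 for each concentration, each matched to a dose by its peak serum level.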

[13] = Ratio of fAUC to MIC in hospital-acquired methicillin-resistant Staphylococcus aureus 152-infected BALB/c mouse at bacteriostatic concentration; assay type: functional
In short: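 Neutropenic BALB/c mice (cyclophosphamide ip 250 and 100 mg/kg, 4 days and 1 day pre-inoculation), isoflurane-anaesthetised, inoculated via the mouth with 0.05 ml of 3.0 × 10^8 CFU/ml in 3% mucin. SC tigecycline in saline, 1.56–150 mg/kg/day single or 2–3 divided doses from 6 h. Whole-lung CFU at 24 h versus 0-h controls; sigmoid Emax fit of Δlog10 CFU against fAUC/MIC gives stasis value.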

Mus musculus [14] = assay: Volume of distribution in BALB/c mouse infected with Staphylococcus aureus at 25 mg/kg, sc administered as single dose; assay type: ADME, organism-based; parameters: dose 25 mg/kg, route subcutaneous; settings: in vivo; in short: as §2
Staphylococcus aureus [15] = assay: Antibacterial activity against community-acquired methicillin-resistant Staphylococcus aureus 144 by microdilution method; assay type: functional; in short: as §3
[16] = Ratio of fAUC to MIC in hospital-acquired methicillin-resistant Staphylococcus aureus 56-infected BALB/c mouse at bacteriostatic concentration; assay type: functional; in short: as §4
[17] = Ratio of fAUC to MIC in community-acquired methicillin-resistant Staphylococcus aureus 147-infected BALB/c mouse at bacteriostatic concentration; assay type: functional; in short: as §4
[18] = Half life in BALB/c mouse infected with Staphylococcus aureus at 6.25 mg/kg, sc administered as single dose; assay type: ADME, organism-based; parameters: dose 6.25 mg/kg, route subcutaneous; settings: in vivo; in short: as §2
[19] = Ratio of fAUC (0 to 8 hrs) in epithelial lining fluid to plasma of Staphylococcus aureus-infected BALB/c mouse at 12.5 mg/kg, sc administered as single dose; assay type: ADME, organism-based; parameters: dose 12.5 mg/kg, route subcutaneous
In short: (§5)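 Neutropenic BALB/c mice (cyclophosphamide ip 250 and 100 mg/kg, 4 d and 1 d pre-inoculation) infected orally with S. aureus in 3% mucin. Single 0.2-ml sc dose in normal saline; six mice per time point. Serum sampled 0.25–8 h, BAL at 0.25, 1, 4, 8 h; HPLC; ELF by urea correction. Trapezoidal AUC0-8; serum corrected for ultrafiltration protein binding, BAL drug assumed free.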

[20] = AUC (0 to 8 hrs) in Staphylococcus aureus-infected BALB/c mouse epithelial lining fluid at 12.5 mg/kg, sc administered as single dose; assay type: ADME, organism-based; parameters: time < 8 hr, dose 12.5 mg/kg, route subcutaneous
In short: (§6)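 Infected neutropenic BALB/c mice received a single sc dose in saline. Normal-saline bronchoalveolar lavage was done at 0.25, 1, 4 and 8 h, six mice per time. HPLC drug levels in lavage were converted to epithelial lining fluid concentrations with the serum/BAL urea ratio. AUC0-8 was calculated by the trapezoidal rule, and ELF drug was taken as free drug.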

[21] = Tmax in BALB/c mouse infected with Staphylococcus aureus at 50 mg/kg, sc administered as single dose; assay type: ADME, organism-based; parameters: dose 50 mg/kg, route subcutaneous; settings: in vivo; in short: as §2
[22] = Ratio of fAUC to MIC in hospital-acquired methicillin-resistant Staphylococcus aureus 152-infected BALB/c mouse at […] maximal effective concentration; assay type: functional; in short: as §4
[23] = Ratio of fAUC to MIC in community-acquired methicillin-resistant Staphylococcus aureus 156-infected BALB/c mouse at bacteriostatic concentration; assay type: functional; in short: as §4
Staphylococcus aureus [24] = assay: Antibacterial activity against hospital-acquired methicillin-resistant Staphylococcus aureus 152 by microdilution method; assay type: functional; in short: as §3
[25] = AUC (0 to 8 hrs) in Staphylococcus aureus-infected BALB/c mouse epithelial lining fluid at 50 mg/kg, sc administered as single dose; assay type: ADME, organism-based; parameters: time < 8 hr, dose 50 mg/kg, route subcutaneous; in short: as §6
[26] = Ratio of fAUC (0 to 8 hrs) in epithelial lining fluid to plasma of Staphylococcus aureus-infected BALB/c mouse at 50 mg/kg, sc administered as single dose; assay type: ADME, organism-based; parameters: dose 50 mg/kg, route subcutaneous; in short: as §5
[27] = Ratio of fAUC to MIC in community-acquired methicillin-resistant Staphylococcus aureus 156-infected BALB/c mouse at 80% maximal effective concentration; assay type: functional; in short: as §4

What does the source list for `CN(C)c1cc(NC(=O)CNC(C)(C)C)c(O)c2c1C[C@H]1C[C@H]3[C@H](N(C)C)C(O)=C(C(N)=O)C(=O)[C@@]3(O)C(O)=C1C2=O` [TIGECYCLINE]?
fAUC/MIC [1]: 2.33; half-life [2]: 7.13 h; fAUC/MIC [3]: 2.38; Cmax [4]: 5990 ng/mL; MIC (Staphylococcus aureus [5]): 0.125 µg/mL (≈ 0.213 µM); fAUC/MIC [6]: 2.17; Vd (Mus musculus [7]): 2.62 L/kg; Vd (Mus musculus [8]): 3.44 L/kg; AUC(0-t) at 24 h [9]: 37500 ng·h/mL; fAUC/MIC [10]: 0.69; AUC(0-t) at 24 h [11]: 9980 ng·h/mL; fraction unbound [12]: 0.063; fAUC/MIC [13]: 1.51; Vd (Mus musculus [14]): 2.77 L/kg; MIC (Staphylococcus aureus [15]): 0.25 µg/mL (≈ 0.427 µM); fAUC/MIC [16]: 0.43; fAUC/MIC [17]: 0.41; half-life [18]: 12.4 h; Kp uu [19]: 7.02; AUC(0-t) at 8 h [20]: 11000 ng·h/mL; Tmax [21]: 0.35 h; fAUC/MIC [22]: 1.43; fAUC/MIC [23]: 4.18; MIC (Staphylococcus aureus [24]): 0.25 µg/mL (≈ 0.427 µM); AUC(0-t) at 8 h [25]: 41900 ng·h/mL; Kp uu [26]: 23.9; fAUC/MIC [27]: 5.22
